We go through one compound from ChEMBL document CHEMBL1142431, “Benzodioxoles: novel cannabinoid-1 receptor inverse agonists for the treatment of obesity” (J Med Chem, 2008).

The EC50 is the concentration giving half of the maximal effect. The solubility is the dissolved amount per volume that the medium holds. A low value points to a poorly soluble substance.

≈ marks a conversion by molar mass, not a printed value. Calls of active or inactive are those of the source. The rule behind the calls is not given here. Bounds are passed on as bounds.

The species entered for series [1] is Homo sapiens. The series can be described thus: Selectivity for human CB1 receptor over human ORL1 receptor.
Series [2] can be described thus: Selectivity for human CB1 receptor over P2X receptor.
The nature of series [3]: Selectivity for human CB1 receptor over sigma receptor.
Series [4] in a line: Selectivity for human CB1 receptor over L type calcium channel at diltiazem site.
A short description of series [5]: Selectivity for human CB1 receptor over K ATP channel.
Series [6] can be described thus: Selectivity for human CB1 receptor over BZD receptor.
Series [7] has as its system Rattus norvegicus. The series is described as follows: Reduction in progression of body weight in diet-induced obesity Sprague-Dawley rat model at 1 mg/kg, po for 16 days. Also noted: dose 1 mg/kg. The class given is functional, organism-based. The procedure, abridged:
(§1)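 Obese Sprague-Dawley rats (HFD 10 weeks from 3 weeks old, selected as >2 SD above chow controls), n = 9 per group, gavage-adapted 3 days, then dosed daily by gavage at 5:00 p.m. for 16 days in water with 7.5% gelatine and 0.62% NaCl, 2 mL/kg; body weight and food intake recorded daily.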

Series [8] concerns Rattus norvegicus. The series can be described thus: Reduction in progression of body weight in diet-induced obesity Sprague-Dawley rat model at 3 mg/kg, po for 16 days. The class given is functional, organism-based. Set-up: dose 3 mg/kg. The procedure, abridged:
as §1

For series [9], the species on record is Homo sapiens. The series can be described thus: Selectivity for human CB1 receptor over human CB2 receptor.
The species named for series [10] is Homo sapiens. The series is described as follows: Selectivity for human CB1 receptor over human adenosine A1 receptor.
Series [11] is filed under the species Homo sapiens. The series is described as follows: Selectivity for human CB1 receptor over human adenosine A2A receptor.
The species named for series [12] is Homo sapiens. The series is described as follows: Selectivity for human CB1 receptor over human adrenergic beta2 receptor.
The species named for series [13] is Homo sapiens. The series can be described thus: Selectivity for human CB1 receptor over human AT2 receptor.
A short description of series [14]: Selectivity for human CB1 receptor over NMDA receptor.
A short description of series [15]: Selectivity for human CB1 receptor over histamine H1 receptor.
The nature of series [16]: Selectivity for human CB1 receptor over muscarinic receptor.
The target in a further series is Cannabinoid receptor 1 (Homo sapiens, UniProt P21554). The series is described as follows: Activity at human CB1R expressed in HEK293 cells assessed as intracellular cAMP level. The class given is functional, cell-based. For orientation: cAMP levels reflect the balance of adenylyl cyclase and phosphodiesterase activity.
A short description of series [17]: Solubility in fed state stimulated intestinal fluid at pH 6.6. It counts as physicochemical. To be noted: fed state simulated intestinal fluid. The method, boiled down: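 Excess compound (about 1-2 mg) was placed in about […] of 50 mM fed-state simulated intestinal fluid at room temperature. Final pH was measured the next day, then samples were filtered and quantified by HPLC against a five-dilution calibration.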

Sequence of Cannabinoid receptor 1 (P21554 whole entry): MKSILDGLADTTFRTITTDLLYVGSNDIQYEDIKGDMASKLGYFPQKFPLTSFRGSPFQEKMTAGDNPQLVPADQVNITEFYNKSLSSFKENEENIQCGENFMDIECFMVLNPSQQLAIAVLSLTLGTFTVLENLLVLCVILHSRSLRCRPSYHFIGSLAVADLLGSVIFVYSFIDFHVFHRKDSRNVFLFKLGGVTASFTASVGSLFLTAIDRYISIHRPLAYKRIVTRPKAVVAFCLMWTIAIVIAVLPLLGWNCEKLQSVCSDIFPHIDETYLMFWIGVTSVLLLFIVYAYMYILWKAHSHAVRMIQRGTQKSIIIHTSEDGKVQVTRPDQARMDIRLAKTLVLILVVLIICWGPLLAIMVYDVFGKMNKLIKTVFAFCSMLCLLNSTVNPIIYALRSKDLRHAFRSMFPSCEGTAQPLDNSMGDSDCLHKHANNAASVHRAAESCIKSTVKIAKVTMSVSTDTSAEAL

As to `O=C(c1cc2c(cc1F)O[C@](c1ccc(F)cc1)(c1ccc(Cl)cc1Cl)O2)N1CCOCC1`, the Selectivity ratio (in the series listed under Homo sapiens [1]; in [2]; in [3]; in [4]; in [5]; in [6]) was 300 each time. In addition, the Selectivity ratio in the series listed under Homo sapiens [9] is greater than 1000; in the series listed under Homo sapiens [10], 300; in the series filed under Homo sapiens [11] it was 300; in the series filed under Homo sapiens [12], 300; in the series filed under Homo sapiens [13], 300; in series [14], 300. In addition, the Selectivity ratio in series [15] and in [16] was 300 each time. Besides, the result in the series on Rattus norvegicus [7] and in the series with Rattus norvegicus [8] was Active. In addition, the EC50 on Cannabinoid receptor 1 came to 8 nM. In addition, in [17], the concentration in solution (solubility) came to 445 µg/mL (≈ 904 µM).
